What is called Ki is the equilibrium dissociation constant of an inhibitor or competing ligand from its target. A word on the IC50: it is the midpoint of a concentration-inhibition curve.

The source made the active and inactive calls. No cut-off for these calls is given here.

Experimental findings from ChEMBL document CHEMBL2021835 (J Med Chem, 2012) are described below.

Assay [1] addresses T1, Signal transducer and activator of transcription 5B (Homo sapiens, UniProt P51692).
T1 sequence (P51692 whole entry): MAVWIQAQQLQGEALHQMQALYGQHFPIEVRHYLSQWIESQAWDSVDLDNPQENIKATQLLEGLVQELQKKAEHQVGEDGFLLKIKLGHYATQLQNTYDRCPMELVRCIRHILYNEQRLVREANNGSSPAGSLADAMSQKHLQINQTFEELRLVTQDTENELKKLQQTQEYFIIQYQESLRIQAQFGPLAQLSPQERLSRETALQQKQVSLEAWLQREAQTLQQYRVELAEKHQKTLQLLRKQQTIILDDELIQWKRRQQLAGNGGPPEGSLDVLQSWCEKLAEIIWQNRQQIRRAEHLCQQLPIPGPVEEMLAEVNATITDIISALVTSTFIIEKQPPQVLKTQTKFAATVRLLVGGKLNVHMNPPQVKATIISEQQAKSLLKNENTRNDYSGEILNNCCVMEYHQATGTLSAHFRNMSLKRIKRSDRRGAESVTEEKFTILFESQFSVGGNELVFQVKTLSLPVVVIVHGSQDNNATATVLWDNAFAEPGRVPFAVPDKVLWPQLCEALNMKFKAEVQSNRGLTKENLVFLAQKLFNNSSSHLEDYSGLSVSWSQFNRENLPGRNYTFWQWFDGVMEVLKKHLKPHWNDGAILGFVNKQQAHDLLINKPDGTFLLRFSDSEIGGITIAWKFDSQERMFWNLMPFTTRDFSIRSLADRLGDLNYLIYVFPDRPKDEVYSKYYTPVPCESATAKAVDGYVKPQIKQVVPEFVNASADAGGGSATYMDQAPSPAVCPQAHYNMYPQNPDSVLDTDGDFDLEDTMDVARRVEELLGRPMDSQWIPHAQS
Briefly: Displacement of 5-carboxyfluorescein-labeled GpYLVLDKW from the STAT5b-SH2 domain after 15 mins by fluorescent polarization assay. The essentials: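 Competitive FP binding assay in 50 mM NaCl, 10 mM Hepes pH 7.5, 1 mM EDTA, 2 mM DTT with 5% DMSO final. Protein final concentrations were STAT1 120 nM, STAT3 150 nM and STAT5 105 nM. Inhibitor was tested at 200 to 0.2 μM final against 10 nM fluorescent probe, incubated 15 min. Polarization vs concentration was fitted to a standard dose-response curve.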

Assay [2] relates to MV4-11. Briefly: Cytotoxicity against human MV4-11 cells expressing STAT5 after 48 hrs by alamar blue fluorescent staining. Format: functional, cell-based. As to conditions: MV4-11, 48 h. In short, it runs like this:
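Cells seeded at 1 × 10^5 in exponential growth and treated at 10, 20 and 40 μM. Viability was read by Alamar Blue fluorescence daily over 3 consecutive days.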
A general note: The colour change of resazurin is a common sign of viable cells or microbes.

For assay [3], the target named is Bcr/Abl fusion protein (Homo sapiens) (UniProt P00519+P11274). Briefly: Inhibition of BCR-ABL-mediated AKT phosphorylation in human K562 cells at 40 uM after 6 hrs by phospho-flow cytometry. Format: cell-based. In short, it runs like this: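 K562 cells were treated at 40 μM for 6 h, or left untreated, then fixed. Cells were stained with unlabeled rabbit monoclonal antibodies to pSTAT3, pSTAT5 or pAKT1, detected with Cy5-anti-rabbit IgG, and read by flow cytometry.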
Sequence of Bcr/Abl fusion protein (Homo sapiens) (P00519 whole entry, looked up, the tested form may be a part): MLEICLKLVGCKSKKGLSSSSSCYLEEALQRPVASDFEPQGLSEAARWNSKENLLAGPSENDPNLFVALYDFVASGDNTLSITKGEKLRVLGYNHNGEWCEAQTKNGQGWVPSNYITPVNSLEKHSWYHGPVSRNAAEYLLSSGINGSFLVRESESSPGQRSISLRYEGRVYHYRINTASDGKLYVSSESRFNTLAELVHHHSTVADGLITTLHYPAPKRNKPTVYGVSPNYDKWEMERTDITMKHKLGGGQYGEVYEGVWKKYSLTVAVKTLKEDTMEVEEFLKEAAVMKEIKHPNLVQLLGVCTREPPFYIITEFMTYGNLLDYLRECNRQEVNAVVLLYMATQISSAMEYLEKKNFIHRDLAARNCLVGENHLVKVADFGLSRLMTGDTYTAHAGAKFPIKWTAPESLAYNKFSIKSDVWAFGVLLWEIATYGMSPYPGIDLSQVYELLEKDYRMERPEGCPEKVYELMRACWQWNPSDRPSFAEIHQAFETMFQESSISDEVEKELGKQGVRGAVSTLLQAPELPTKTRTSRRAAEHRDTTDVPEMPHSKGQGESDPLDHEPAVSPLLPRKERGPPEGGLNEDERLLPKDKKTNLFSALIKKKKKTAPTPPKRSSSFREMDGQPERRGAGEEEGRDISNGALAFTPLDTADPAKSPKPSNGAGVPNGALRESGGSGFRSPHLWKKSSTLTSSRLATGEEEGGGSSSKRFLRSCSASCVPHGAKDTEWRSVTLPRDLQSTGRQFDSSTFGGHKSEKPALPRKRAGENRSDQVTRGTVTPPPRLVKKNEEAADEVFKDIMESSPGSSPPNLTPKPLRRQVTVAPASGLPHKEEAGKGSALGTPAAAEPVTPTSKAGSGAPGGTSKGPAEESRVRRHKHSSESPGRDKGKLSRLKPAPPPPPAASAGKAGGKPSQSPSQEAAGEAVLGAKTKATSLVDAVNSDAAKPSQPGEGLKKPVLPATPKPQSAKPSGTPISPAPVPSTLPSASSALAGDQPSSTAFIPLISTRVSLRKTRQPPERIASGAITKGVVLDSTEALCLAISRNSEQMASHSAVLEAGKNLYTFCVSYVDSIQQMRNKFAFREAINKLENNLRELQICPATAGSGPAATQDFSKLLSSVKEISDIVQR
Sequence of Bcr/Abl fusion protein (Homo sapiens) (P11274 whole entry, looked up, the tested form may be a part): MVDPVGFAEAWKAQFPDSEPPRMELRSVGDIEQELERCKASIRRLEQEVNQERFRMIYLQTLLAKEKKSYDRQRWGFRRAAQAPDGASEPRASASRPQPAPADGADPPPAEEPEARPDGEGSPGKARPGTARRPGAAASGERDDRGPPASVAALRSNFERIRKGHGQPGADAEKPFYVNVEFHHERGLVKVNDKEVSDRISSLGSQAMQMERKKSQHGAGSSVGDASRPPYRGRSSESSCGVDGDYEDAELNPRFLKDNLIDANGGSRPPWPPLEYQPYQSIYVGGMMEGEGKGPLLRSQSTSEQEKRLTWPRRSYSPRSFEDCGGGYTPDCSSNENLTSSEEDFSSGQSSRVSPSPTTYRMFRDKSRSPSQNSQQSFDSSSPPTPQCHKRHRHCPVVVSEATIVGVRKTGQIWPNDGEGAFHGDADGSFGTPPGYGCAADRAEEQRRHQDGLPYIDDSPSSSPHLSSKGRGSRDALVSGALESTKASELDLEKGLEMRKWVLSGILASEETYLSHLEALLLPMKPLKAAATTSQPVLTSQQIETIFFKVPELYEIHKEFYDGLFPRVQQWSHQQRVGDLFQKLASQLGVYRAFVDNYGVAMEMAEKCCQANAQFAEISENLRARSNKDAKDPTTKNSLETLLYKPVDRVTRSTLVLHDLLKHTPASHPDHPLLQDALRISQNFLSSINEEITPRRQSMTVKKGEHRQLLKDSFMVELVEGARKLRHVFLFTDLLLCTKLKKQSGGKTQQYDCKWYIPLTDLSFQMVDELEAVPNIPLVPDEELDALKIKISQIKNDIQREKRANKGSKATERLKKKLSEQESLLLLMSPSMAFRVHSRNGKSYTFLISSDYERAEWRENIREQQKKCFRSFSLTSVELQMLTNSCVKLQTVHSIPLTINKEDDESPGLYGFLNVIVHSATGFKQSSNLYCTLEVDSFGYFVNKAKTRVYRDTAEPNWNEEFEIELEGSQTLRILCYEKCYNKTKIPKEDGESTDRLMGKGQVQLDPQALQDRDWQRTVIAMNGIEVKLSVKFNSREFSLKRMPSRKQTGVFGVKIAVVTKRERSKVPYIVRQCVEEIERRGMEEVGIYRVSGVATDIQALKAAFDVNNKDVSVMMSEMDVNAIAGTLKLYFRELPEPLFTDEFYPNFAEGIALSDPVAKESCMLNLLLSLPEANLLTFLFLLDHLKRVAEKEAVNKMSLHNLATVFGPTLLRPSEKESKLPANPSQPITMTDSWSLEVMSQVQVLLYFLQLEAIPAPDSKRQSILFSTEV
A general note: Flow cytometry measures light scatter and fluorescence of single cells or particles in a stream.

Assay [4] concerns the target T2, Signal transducer and activator of transcription 5A (Homo sapiens) (UniProt P42229).
T2 sequence (whole entry): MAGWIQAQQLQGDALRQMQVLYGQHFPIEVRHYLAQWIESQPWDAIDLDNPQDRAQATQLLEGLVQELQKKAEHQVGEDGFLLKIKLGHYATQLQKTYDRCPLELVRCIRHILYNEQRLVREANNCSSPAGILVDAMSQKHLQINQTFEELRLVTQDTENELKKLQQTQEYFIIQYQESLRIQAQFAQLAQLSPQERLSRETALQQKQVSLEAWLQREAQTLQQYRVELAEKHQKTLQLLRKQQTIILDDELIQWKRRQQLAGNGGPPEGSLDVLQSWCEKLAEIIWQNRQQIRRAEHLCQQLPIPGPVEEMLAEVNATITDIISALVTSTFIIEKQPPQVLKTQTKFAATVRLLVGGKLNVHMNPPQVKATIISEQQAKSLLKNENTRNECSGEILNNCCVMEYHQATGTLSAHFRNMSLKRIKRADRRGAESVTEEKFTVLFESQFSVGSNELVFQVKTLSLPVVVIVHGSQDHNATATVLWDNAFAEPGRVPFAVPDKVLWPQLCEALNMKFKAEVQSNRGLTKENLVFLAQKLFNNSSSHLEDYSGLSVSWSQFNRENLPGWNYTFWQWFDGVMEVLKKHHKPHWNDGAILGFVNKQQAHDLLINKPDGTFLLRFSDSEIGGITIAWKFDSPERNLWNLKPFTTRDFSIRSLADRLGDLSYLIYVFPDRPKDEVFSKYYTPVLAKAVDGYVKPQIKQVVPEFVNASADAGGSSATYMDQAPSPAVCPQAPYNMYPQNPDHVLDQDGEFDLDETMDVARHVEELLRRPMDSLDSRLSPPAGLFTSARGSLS
As to the kind of experiment: Inhibition of STAT5-mediated MCL-1 expression in human K562 cells at 40 uM after 6 hrs by RT-PCR analysis. The format is cell-based. In short, it runs like this:
(§1)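 K562 cells were treated at 40 μM for 6 h. Transcript levels of the STAT5 target genes were measured by RT-PCR.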

Assay [5] deals with T2, Signal transducer and activator of transcription 5A (Homo sapiens). As to the kind of experiment: Inhibition of STAT5-mediated C-MYC expression in human K562 cells at 40 uM after 6 hrs by RT-PCR analysis. The format is cell-based. In short, it runs like this: as §1
The target is the same in assay [6]. Briefly: Inhibition of STAT5-mediated cyclin D1 expression in human K562 cells at 40 uM after 6 hrs by RT-PCR analysis. Format: cell-based. In short, it runs like this:
as §1

`Cc1cc(C)c(S(=O)(=O)N(C)CC(=O)N(Cc2ccc(C3CCCCC3)cc2)c2ccc(C(=O)O)c(O)c2)c(C)c1` came in with a Ki in assay [1] of 2.8 µM. The compound further gave an IC50 in assay [2] of 17 µM. For the same compound, the inhibition entry in assay [3] was “inactive”. Also, the inhibition result in assay [4], in assay [5] and in assay [6] was “Active” each time.
